As usually defined, the pEC50 is the negative decadic logarithm of the EC50, by convention in mol/L.

pEC50: −log10 of the molar value. The source made the active and inactive calls. The rule behind the calls is not given here.

These results are taken from ChEMBL document CHEMBL1138474, “Modulation of the transient receptor potential vanilloid channel TRPV4 by 4alpha-phorbol esters: a structure-activity study” (J Med Chem, 2009).

Assay [1] concerns the target Transient receptor potential cation channel subfamily V member 4 (Mus musculus, UniProt Q9EPK8). As to the kind of experiment: (§1) Activation of mouse wild type TRPV4 expressed in HEK293 cells assessed as increase in intracellular calcium concentration. In kind it is cell-based. Summed up:
(§2)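 mTRPV4 (wild type or the Y556A, S557A or W586A TM3-4 mutant) in pCAGGS/Ires-GFP was transiently transfected into HEK293 cells and incubated overnight. GFP-positive cells on poly-L-lysine coverslips were loaded with 4 µM Fura-2 AM for 30 min at 37 °C and perfused with Krebs solution (1.5 mM CaCl2, pH 7.4). The 340/380 nm ratio (510 nm emission) gave ∆Fura-2 ratio. EC50 came from a Hill fit, >15 cells, three transfections.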
On the technique in general: Calcium flux is commonly read through the fluorescence of an indicator in the cells.

The target in assay [2] is Transient receptor potential cation channel subfamily V member 4 (Mus musculus, UniProt Q9EPK8, Y556A). The assay can be described thus: Activation of mouse TRPV4 Y556A mutant expressed in HEK293 cells assessed as increase in intracellular calcium concentration. Format: cell-based. In outline: as §2
The subject of assay [3] is HEK293. The assay can be described thus: Effect on intracellular calcium level in non transfected HEK293 cells. In kind it is functional, cell-based. Particulars: Homo sapiens. Summed up: (§3)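 GFP-negative cells from the same coverslips as the mTRPV4-transfected HEK293 cells served as untransfected controls. Cells were loaded with 4 µM Fura-2 AM for 30 min at 37 °C and perfused with Krebs solution (pH 7.4). ∆Fura-2 ratio was taken as (Rt−Rt0)/Rt0 from 340/380 nm excitation, with background subtracted.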

In assay [4] the target is Transient receptor potential cation channel subfamily V member 4 (Mus musculus) (UniProt Q9EPK8). The assay can be described thus: Activation of mouse wild type TRPV4 expressed in HEK293 cells assessed as increase in intracellular calcium concentration at 1 uM in presence of TRP antagonist ruthenium red. Format: functional, cell-based. In outline: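 Single-cell fura-2 imaging was done on GFP-positive HEK293 cells transiently expressing mTRPV4, perfused with Krebs buffer (1.5 mM CaCl2, pH 7.4). Agonist at 1 µM was applied in the bath, and ruthenium red 1 µM was added to the extracellular solution as indicated. The read-out was the 340/380 nm ratio change. Three independent experiments were run.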

For assay [5] the target is unchanged. As to the kind of experiment: Activation of mouse wild type TRPV4 expressed in HEK293 cells assessed as outward-inward rectifying current density at 500 nM at a holding potential of 100 mV by whole cell patch-clamp assay in absence of calcium. Format: cell-based. In outline: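 Whole-cell patch clamp was run on mTRPV4-transfected HEK293 cells using ramps from -100 to +100 mV. CaCl2 was omitted from both solutions. Bath (mM): 150 NaCl, 6 CsCl, 1 MgCl2, 10 glucose, 10 HEPES, pH 7.4. Pipette (mM): 20 CsCl, 100 aspartate, 1 MgCl2, 10 HEPES, 4 Na-ATP, 10 BAPTA, pH 7.4. Agonist was added to the bath. Five cells, >2 transfections.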
On the technique in general: The patch-clamp technique gives a direct electrical read-out from membranes.

Assay [6] concerns the target Transient receptor potential cation channel subfamily V member 4 (Mus musculus, UniProt Q9EPK8, S557A). As to the kind of experiment: Activation of mouse TRPV4 S557A mutant expressed in HEK293 cells assessed as increase in intracellular calcium concentration. In kind it is cell-based. Summed up:
as §2

Assay [7] addresses Transient receptor potential cation channel subfamily V member 4 (Mus musculus) (UniProt Q9EPK8). The description is as §1. In kind it is cell-based. Summed up:
as §2

In assay [8] the target is Transient receptor potential cation channel subfamily V member 4 (Mus musculus, UniProt Q9EPK8, W586A). The assay can be described thus: Activation of mouse TRPV4 W586A mutant expressed in HEK293 cells assessed as increase in intracellular calcium concentration. Format: cell-based. Summed up: as §2
Assay [9] deals with Transient receptor potential cation channel subfamily V member 4 (Mus musculus) (UniProt Q9EPK8). The assay can be described thus: Activation of mouse wild type TRPV4 expressed in HEK293 cells assessed as outward-inward rectifying current density at 500 nM at a holding potential of 100 mV by whole cell patch-clamp assay in presence of calcium. Format: cell-based. In outline: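 Whole-cell patch clamp was run on mTRPV4-transfected HEK293 cells using ramps from -100 to +100 mV. Bath (mM): 150 NaCl, 6 CsCl, 1 MgCl2, 5 CaCl2, 10 glucose, 10 HEPES, pH 7.4. Pipette (mM): 20 CsCl, 100 aspartate, 1 MgCl2, 10 HEPES, 4 Na-ATP, 10 BAPTA, free Ca2+ buffered to 200 nM, pH 7.4. Agonist was added to the bath. Five cells, >2 transfections.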

The subject of assay [10] is HEK293. As to the kind of experiment: Effect on intracellular calcium level in non transfected HEK293 cells assessed as increase in fura-2 ratio. Format: functional, cell-based. The following applies: Homo sapiens. Summed up: as §3

Chain of Transient receptor potential cation channel subfamily V member 4 (Mus musculus) (Q9EPK8 whole entry, the tested form may be a part): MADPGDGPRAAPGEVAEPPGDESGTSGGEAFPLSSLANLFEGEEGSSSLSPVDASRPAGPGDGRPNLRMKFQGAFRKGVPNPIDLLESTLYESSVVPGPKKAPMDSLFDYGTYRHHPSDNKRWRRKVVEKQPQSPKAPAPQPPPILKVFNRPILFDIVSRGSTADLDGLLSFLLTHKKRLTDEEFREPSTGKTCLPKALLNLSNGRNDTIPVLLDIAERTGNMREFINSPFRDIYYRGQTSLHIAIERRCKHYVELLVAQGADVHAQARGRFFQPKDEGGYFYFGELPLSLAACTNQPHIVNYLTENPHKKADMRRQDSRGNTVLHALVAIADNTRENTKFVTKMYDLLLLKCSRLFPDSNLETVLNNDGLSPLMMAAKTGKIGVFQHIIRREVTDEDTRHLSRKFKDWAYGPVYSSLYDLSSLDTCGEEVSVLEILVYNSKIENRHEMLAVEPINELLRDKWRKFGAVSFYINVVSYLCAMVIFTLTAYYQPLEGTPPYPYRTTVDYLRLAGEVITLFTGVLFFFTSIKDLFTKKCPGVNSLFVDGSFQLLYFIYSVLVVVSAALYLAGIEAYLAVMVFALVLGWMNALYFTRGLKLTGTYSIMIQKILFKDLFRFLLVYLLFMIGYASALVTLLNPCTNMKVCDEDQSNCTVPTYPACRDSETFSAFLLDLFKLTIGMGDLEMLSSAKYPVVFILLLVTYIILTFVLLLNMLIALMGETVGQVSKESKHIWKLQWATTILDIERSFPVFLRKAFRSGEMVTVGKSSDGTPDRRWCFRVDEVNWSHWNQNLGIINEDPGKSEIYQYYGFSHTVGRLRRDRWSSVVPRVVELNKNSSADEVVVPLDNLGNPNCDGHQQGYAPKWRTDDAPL
Chain of Transient receptor potential cation channel subfamily V member 4 (Mus musculus, UniProt Q9EPK8) (Q9EPK8 whole entry, the tested form may be a part): as above
Chain of Transient receptor potential cation channel subfamily V member 4 (Mus musculus, UniProt Q9EPK8, W586A) (Q9EPK8 whole entry W586A): as the sequence (Q9EPK8 whole entry, the tested form may be a part) above, with W586A counted along it
Chain of Transient receptor potential cation channel subfamily V member 4 (Mus musculus, UniProt Q9EPK8, Y556A) (Q9EPK8 whole entry Y556A, the tested form may be a part): as the sequence (Q9EPK8 whole entry, the tested form may be a part) above, with Y556A counted along it
Chain of Transient receptor potential cation channel subfamily V member 4 (Mus musculus, UniProt Q9EPK8, S557A) (Q9EPK8 whole entry S557A): as the sequence (Q9EPK8 whole entry, the tested form may be a part) above, with S557A counted along it

Take `CCCCCCCCC(=O)O[C@@H]1[C@@H](C)[C@@]2(O)[C@@H](C=C(CO)C[C@@]3(O)C(=O)C(C)=C[C@@H]23)[C@@H]2C(C)(C)[C@]12OC(=O)CCCCCCCC`: in [1], the pEC50 was < 4.30.

Regarding `CCCCCC(=O)O[C@@H]1[C@@H](C)[C@@]2(O)[C@@H](C=C(CO)C[C@@]3(O)C(=O)C(C)=C[C@@H]23)[C@@H]2C(C)(C)[C@]12OC(=O)CCCCC`, the negative logarithm of the EC50 (pEC50) is 5.55 in assay [2], 6.44 in [6], 7.15 in [1] and 5.55 in assay [8]. Also, the outcome (with HEK293 [3]; in [4]) was inactive. In addition, the Activity in assay [5] was 806; in assay [7], “Dose-dependent effect”; in assay [9], 354.

On to `CCCCCCCCCC(=O)O[C@@H]1[C@@H](C)[C@@]2(O)[C@@H](C=C(CO)C[C@@]3(O)C(=O)C(C)=C[C@@H]23)[C@@H]2C(C)(C)[C@]12OC(=O)CCCCCCCCC`, for which the pEC50 is 5.20 in assay [2], 6.49 in assay [6], 6.43 in assay [1] and < 5.22 in assay [8]. In the assay on HEK293 [10], the outcome was Active.

`CCCCCCCCCCCCCC(=O)O[C@@H]1[C@@H](C)[C@@]2(O)[C@@H](C=C(CO)C[C@@]3(O)C(=O)C(C)=C[C@@H]23)[C@@H]2C(C)(C)[C@]12OC(=O)CCCCCCCCCCCCC`: the pEC50 in [1] was 5.55.

For `CCCCCCCCCC(=O)O[C@@H]1[C@@H](C)[C@]2(O)[C@@H]3C=C(C)C(=O)[C@@H]3CC(CO)=C[C@H]2[C@@H]2C(C)(C)[C@]12OC(=O)CCCCCCCCC`, the pEC50 in assay [1] is < 4.30.

With `CCCC(=O)O[C@@H]1[C@@H](C)[C@@]2(O)[C@@H](C=C(CO)C[C@]3(O)C(=O)C(C)=C[C@@H]23)[C@@H]2C(C)(C)[C@]12OC(=O)CCC`, the pEC50 in [1] was 4.65.

Regarding `CCCCCCCC(=O)O[C@@H]1[C@@H](C)[C@@]2(O)[C@@H](C=C(CO)C[C@@]3(O)C(=O)C(C)=C[C@@H]23)[C@@H]2C(C)(C)[C@]12OC(=O)CCCCCCC`, the pEC50 in assay [1] is < 4.30.

Turning to `CCCCCCCCCC(=O)O[C@@]12[C@H](O)[C@@H](C)[C@@]3(O)[C@@H](C=C(CO)C[C@@]4(O)C(=O)C(C)=C[C@@H]34)[C@@H]1C2(C)C`, in the assay on HEK293 [10], the result was Active. Moreover, the pEC50 in assay [1] was 6.35.

Take `CC(=O)O[C@@H]1[C@@H](C)[C@@]2(O)[C@@H](C=C(CO)C[C@@]3(O)C(=O)C(C)=C[C@@H]23)[C@@H]2C(C)(C)[C@]12OC(C)=O`: in assay [1], the pEC50 is < 4.30.
